Sampled rows, rich in hits. Any-hit rate of the full collection: about 3.5%.
MT stabilize HCS = stabilizes microtubules in HeLa cells. AID 2205. 200,000 compounds, 0.83% hits. HeLa tubulin immunostaining HCS, 24 h; share of cells brighter than vehicle mean+2SD. % tubulin-high responders, % at 10 µM;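 active means plate Z-score above 3 for both tubulin-high and condensed-nucleus cell shares, with cell loss under 80%, at 10 µM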;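 further: anti alpha tubulin signal scored within the nucleus-defined area of each cell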
RAM inhibit = blocks the yeast RAM network. S. cerevisiae dse1pr::URA3 reporter, 5-FOA growth OD615, 2 d; analog-sensitive cbk1-as2 kinase mutant strain. inhibition, % at 50 µM. 190,000 compounds, 1.8% hits;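 active means inhibition above a set limit, 3 SD over mean compound inhibition, cut at about 8.4% in these data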;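 further: 0% = DMSO-only wells with no growth and 100% = 10 µM 1-NA-PP1 full growth; inhibition rescues growth on 5-FOA so higher OD means more RAM inhibition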
BB579 growth dn = yeast BB579 growth reduction in restrictive medium; S. cerevisiae BB579 growth, OD615, 48 h; inhibition, % at 10 µM; 140,000 compounds, 0.51% hits;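 active means inhibition above a set limit, 3 SD over the mean compound inhibition, cut at about 44% in these data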
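Material: Saccharomyces cerevisiae DeaD strain BB579, replicative lifespan model yeast; buffer or medium: CSMM-D restrictive synthetic medium containing dextrose (glucose); compound: 10 µM single dose, DMSO 0.25%; timing: 48 h compound exposure at 30 °C after 4 h preincubation; signal: turbidity as optical density at 615 nm; benchmarks: positive control amphotericin B 10 µg/mL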
Efa HMGR inh = inhibitors of class II HMG-CoA reductase from Enterococcus faecalis; inhibition, % at 10 µM; 190,000 compounds, 0.41% hits; AID 1066; purified E. faecalis HMGR, NADPH absorbance 340 nm kinetic;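 active means inhibition above a set limit, the median over all tested compounds plus 3 SD, cut at about 9.5% in these data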;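 further: enzyme runs in reverse so mevalonate oxidation gives rising NADPH absorbance; 0% = complete reaction with DMSO and 100% = background rate lacking mevalonate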
b-catenin transl = beta-catenin nuclear translocation modulation. 190,000 compounds, 0.3% hits. AID 1665. HeLa beta-catenin nuclear translocation, immunofluorescence imaging. nuclear translocation activity, % at 5 µM;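 active means nuclear translocation activity above 50% at 5 µM, with a well cell count of 50 or more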;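 further: per-cell ratio of nuclear to cytoplasmic median beta-catenin stain intensity; plate controls were DMSO negative control for no effect and GSK-3 inhibitor IX positive control for full effect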
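Test system: human HeLa cell line; Doses: 5 µM primary, 0.02–20 µM confirmation; Incubation: 24 h compound exposure, 37°C; Detection: beta-catenin immunofluorescence imaging with DAPI; Read-out: beta-catenin nuclear/cytoplasmic ratio, % activation.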
Yeast lifespan up = extends the lifespan of yeast; 130,000 compounds, 0.68% hits; S. cerevisiae growth with nicotinamide, OD615; deaD strain in restrictive glucose medium; inhibition of the nicotinamide effect, % at 10 µM;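 active means inhibition above a set limit, placed 3 SD over the median of all compounds, cut at about 26% in these data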;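 further: 0% = nicotinamide-treated wells and 100% = cells grown without nicotinamide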
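Buffer or medium: CSMM-D glucose medium, restrictive; test system: modified budding yeast, DeaD strain; compound: single dose 10 µM compound, 0.25% DMSO; schedule: culture preincubation 4 h, compound exposure 48 h, both 30 °C; detection: optical density (absorbance) at 615 nm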
RAM 5-FOA = RAM network inhibitors in efflux-deficient yeast | AID 1305 | shares compounds with RAM inhibit | 1,200 tested, under 10 active | S. cerevisiae efflux-deficient reporter strain, 5-FOA growth OD615, 2 days | max inhibition, %; call rule not given here;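 further: plate controls were vehicle for no effect and reference inhibitor for full effect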
Active calls of the source: *; . = no result given.

SMILES	MT stabilize HCS	RAM inhibit	BB579 growth dn	Efa HMGR inh	b-catenin transl	Yeast lifespan up	RAM 5-FOA
CCOC(=O)c1cc2c(nc1N)CCCC2	.	.	.	.	0	.	.
Cc1ccccc1OCC(=O)OCC(=O)c1ccc(-c2ccccc2)cc1	3	14*	-37	6	-1	10	4
O=S(=O)(Nc1ccc(-n2cnnn2)cc1)c1ccc(F)c(F)c1F	.	.	.	.	1	.	.
CCOc1ccc(N(CC(=O)NC2CCCC(C)C2C)S(=O)(=O)c2c(C)noc2C)cc1 (stereo not drawn)	9	2	-6	-1	0	3	.
O/N=C/c1cc(Br)ccc1OCc1cccc(F)c1	1	12*	-22	-1	4	-7	2
Cn1nnnc1SCCNCc1ccccc1F	4	0	29	-5	3	-1	.
Cc1oc2ccc(OC(=O)c3cccs3)cc2c1C(=O)OC(C)C	3	14*	-48	6	-1	-3	1
CCCN(CC1CC1)C(=O)CSc1ncnc2sc(C)c(C)c12	1	14*	-26	-6	.	-4	2
COc1ccc(/C=C/C(=O)c2c(O)cc(C)oc2=O)c(OC)c1	1	7	-54	1	-1	-8	.
COc1ccc(-c2ccc(-c3noc(C(C)C)n3)c(OC)n2)cc1	2	15*	-68	-2	-7	-11	4
O=C(C/C=N/OCc1ccccc1F)c1cnc(-c2ccc(Cl)cc2)s1	2	7	-26	4	.	-10	.
CC(C)c1ccc(CNc2cc(N3CCCC3)ccc2[N+](=O)[O-])cc1	1	19*	-30	-5	-4	-1	5
Cc1cc(C)cc(NC(=S)NCc2ccc3[nH]c4c(c3c2)CCCC4)c1	3	3	19	-4	-1	1	.
COC(=O)c1c(C)cc(C)c2c1CC(C)(C)C2=O	.	.	.	.	-3	.	.
CS(=O)(=O)CC(=O)Nc1ccc2nc3n(c(=O)c2c1)CCCCC3	.	.	.	.	-2	.	.
C=CCSc1nnc(CCCCCN2C(=O)c3cccc4cccc(c34)C2=O)o1	3	16*	-47	-4	0	8	1
O=C(O/N=C\c1ccc(N2CCCCC2)c([N+](=O)[O-])c1)c1c(F)cccc1F	4	6	-37	-4	.	-6	.
CCOc1c(Cl)cc(C(=O)Nc2ccccc2-c2ccccc2)cc1Cl	3	14*	-29	6	1	-17	5
CN(C)c1ccc(S(=O)(=O)N2CCCCC2)cc1NC(=O)COc1ccccc1F	.	.	.	.	1	.	.
COc1ccc(CNc2oc(-c3cccc4ccccc34)nc2C#N)cc1	4	15*	-31	-6	0	-6	3
O=C(CSc1ccccc1)N(c1ccc(Br)cc1)c1nccs1	2	12*	-31	5	7	7	1
Cc1cc(C)c2nc(Cl)c(C3NC(=O)c4ccccc4N3)cc2c1 (stereo not drawn)	6	4	.	-9	-3	.	.
O=C(c1oc2ccccc2c1CSCc1ccccc1)N1CCN(c2ncccn2)CC1	3	12*	-34	-1	0	-6	1
COc1ccc(CN(CCC(c2ccccc2)c2ccco2)C(=O)c2ccco2)cc1 (stereo not drawn)	4	13*	-24	-4	1	2	4
Cn1c(=O)c2c(ncn2CC(=O)OCC(=O)Nc2cccc(Cl)c2)n(C)c1=O	3	0	.	-7	-4	.	.
SMILES	MT stabilize HCS	RAM inhibit	BB579 growth dn	Efa HMGR inh	b-catenin transl	Yeast lifespan up	RAM 5-FOA
CC1CCCC(NC(=O)COC(=O)CSc2ccc3ccccc3c2)C1C (stereo not drawn)	4	12*	-29	5	.	10	3
Cc1ccc(S(=O)(=O)N2CCC(=O)N(C(COCc3cccc(C(F)(F)F)c3)C(C)C)CC2)cc1 (stereo not drawn)	6	13*	-23	-4	-4	2	2
O=C(OCc1ccccc1)C1=NNC2C(=O)N(Cc3ccccc3)C(=O)C12 (stereo not drawn)	3	1	.	-3	-1	.	.
COc1ccccc1OCCNc1nc2c(c(=O)n(C)c(=O)n2C)n1C	4	5	-18	4	-10	.	.
Cc1ccc(SCCNC(=S)Nc2ccc(C)c(C)c2)cc1	2	13*	14	-5	.	-6	3
O=C(NCc1ccc2c(c1)OCO2)c1ccc(CSCc2ccc(Cl)cc2)o1	3	7	-32	-7	0	6	.
CCOC(=O)c1c(C)[nH]c(C(=O)C(C)Sc2ccc(Cl)cc2)c1C (stereo not drawn)	3	12*	-69	6	0	-17	3
CCOC(=O)c1ccc(Nc2sc(C(=O)c3cccc([N+](=O)[O-])c3)c(N)c2C#N)cc1	.	.	.	.	47	.	.
C=C(CC1([C@@H](NP(=O)(c2ccccc2)c2ccccc2)[C@H]2C[C@@H]2CCCC)CC1)c1ccccc1	4	21*	-21	4	0	4	7
CCOC(=O)N1CCN(c2nc(-c3cccc(OC)c3)cc(C(F)(F)F)n2)CC1	4	12*	-25	-3	0	-10	2
O=C(Nc1nc(-c2ccccc2)cs1)c1ccccc1NS(=O)(=O)c1ccc(F)cc1	5	3	-19	0	2	12	.
COCCCn1c(O)c(/C=C2\N=C(C#N)C(=Nc3ccc(C)cc3)O2)sc1=S	.	.	.	.	0	.	.
Cc1cc(C)n2nc(C(=O)Nc3ccc4c(c3)CCC4)nc2n1	2	2	.	1	-3	.	.
CCCOc1ccc(N2C(=O)CC(N(CCc3ccccc3)C(=O)c3ccccc3)C2=O)cc1 (stereo not drawn)	3	12*	.	-5	-1	.	1
O=S(=O)(NCCSCc1ccc(Cl)cc1Cl)c1ccc2c(c1)OCCO2	3	12*	-43	-3	-2	1	3
O=C(O)c1cc(Sc2ccc(Br)cc2)nc2ccccc12	1	11*	.	-2	1	.	3
CCOC(=O)c1sc(-c2ccc(OC)cc2)cc1NC(C)=O	3	18*	-1	1	.	-4	1
Cc1ccc(-n2ncc3c(=O)[nH]c(SCC(=O)N4CCCc5ccccc54)nc32)cc1	7	12*	-47	-1	2	4	3
Cc1c(NC(=O)C(C)OC(=O)c2ccc(Cl)nc2)c(=O)n(-c2ccccc2)n1C (stereo not drawn)	4	3	-31	1	-3	4	.
COc1ccc(OC)c(C2CC(=O)c3c([nH]c(C(=O)OC(C)C)c3C)C2)c1 (stereo not drawn)	8	2	-62	5	.	-2	.
Cc1ccc(NC(=O)c2ccccc2F)cc1S(=O)(=O)N1CCCCCC1	3	13*	.	-5	-1	.	2

Screens (PubChem BioAssay)
